Compounds with a hit are over-represented: about 2.3% of the library has one in this group of screens.
TRPC6 inh: blocks the mouse TRPC6 cation channel | HEK293-TRPC6, membrane potential dye, ACh-evoked depolarization; hits give low values | Q61143 | AID 2553 | 310,000 tested, 1.1% active | B-score at 10 µM;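 active = B-score under library mean minus 3 SD, initial fluorescence not abnormally high, positive integrated signal ratio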;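 also: B-score derived from integrated fluorescence ratio over the kinetic read; more negative B-score means stronger inhibition of depolarization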
TRPC6 act: mouse TRPC6 channel activation; HEK293-TRPC6 membrane potential dye fluorescence; hits give high values; B-score at 10 µM; AID 2550; 310,000 tested, 0.13% active;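 active = B-score of the integrated fluorescence ratio above library mean plus 3 SD, and starting fluorescence ratio within library mean plus 5 SD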;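 also: higher score means more depolarization so channel activation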
TRPC4 inh: inhibitors of mouse TRPC4 channel; Q9QUQ5; HEK293 TRPC4beta/mu-opioid, DAMGO-evoked Fluo4 calcium flux; hits give low values; B-score at 10 µM; 300,000 tested, 0.39% active;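 active = B-score over 3 SD under the library average, no early fluorescence shift, positive overall ratio signal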
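test system = HEK293 cells with stable TRPC4beta plus mu-opioid receptor expression | detection = Fluo4 Ca2+ flux fluorescence | read-out = integrated fluorescence ratio relative to baseline, converted to per-well B score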
TRPC4 potent: allosteric potentiators of mouse TRPC4 channel; Q9QUQ5; B-score at 10 µM; HEK293 TRPC4beta/mu-opioid, DAMGO EC20, Fluo-4 Ca2+ flux; hits give high values; 310,000 tested, 0.42% active;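 active = B-score of calcium response area above 5 SD of library B-scores, with initial fluorescence ratio within 5 SD of library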;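 also: B-score of integrated fluorescence ratio over time as area under calcium response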
TRPC4 agonist: opens the mouse TRPC4 cation channel; 310,000 tested, 0.49% active; HEK293 TRPC4beta/mu-opioid, Fluo4 calcium fluorescence; hits give high values; AID 2237; B-score at 10 µM; Q9QUQ5;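 active = B-score above 5 SD of library B-scores, and initial fluorescence ratio not above library mean plus 5 SD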;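 also: positive B-score marks a calcium rise read as TRPC4 activation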
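Assay system: HEK293 stable line with TRPC4beta plus mu-opioid receptor; schedule: 45 min room-temperature Fluo4 loading, 110 s read; technique: kinetic Fluo4 calcium fluorescence; evaluation: integrated baseline-normalised fluorescence ratio, converted to per-well B score; controls: buffer (low) and maximal DAMGO (high)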
TRPC4 spec 2: second selectivity test of TRPC6 inhibitors: effect on mouse TRPC4. 920 tested, 42% active. HEK293 TRPC4/MOR, membrane potential dye fluorescence; channel activated by saturating DAMGO dose. inhibition, % at 10 µM. shares compounds with TRPC6 inh;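 active = compounds whose fluorescence signal differed from control wells by over 3 SD, either direction, in both duplicate plates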
TRPC4 spec: mouse TRPC4 off-target activity of TRPC6 inhibitors; 920 tested, 61% active; activity change, negative = inhibition, % at 10 µM; HEK293 TRPC4/mu-opioid, membrane potential fluorescence; shares compounds with TRPC6 inh;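 active = rise or fall in signal beyond 3 SD of buffer-only wells in both replicate plates, either sign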;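 also: integrated kinetic ratio of fluorescence range over baseline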
HEK293 MPD ctr 2-1: parental HEK293 nonspecific activity of TRPC6 inhibitors, second screen; shares compounds with TRPC6 inh; parental HEK293 membrane potential dye fluorescence; maximal acetylcholine challenge after compound addition; signal change vs control, % at 10 µM; 920 tested, 31% active; AID 2779;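 active = membrane potential signal moving either way by over 3 SD of the maximum-effect control, in both duplicate plates, meaning non-specific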
HEK293 MPD ctr-1: parental HEK293 nonspecific activity of TRPC6 inhibitors; membrane potential signal change, % at 10 µM; 920 tested, 60% active; AID 2780; shares compounds with TRPC6 inh; parental HEK293 membrane potential dye fluorescence;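 active = membrane potential signal shifting up or down by more than 3 SD of buffer-only wells, on both duplicate plates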
HEK293 MPD ctr-2: parental HEK293 nonspecific activity of TRPC6 modulators. shares compounds with TRPC6 inh. AID 488924. 2,400 tested, 51% active. membrane potential dye fluorescence. membrane potential signal change, % at 10 µM;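 active = membrane potential signal moves up or down beyond 5 SD from buffer-only wells, on both duplicate plates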
HEK293 MPD ctr 2-2: second check of TRPC6 modulator effects in parental HEK293 cells | shares compounds with TRPC6 inh | membrane potential dye fluorescence; after compound, maximal acetylcholine stimulation | inhibition, % at 10 µM | 2,400 tested, 14% active;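 active = membrane potential signal drops by more than 5 SD from the mean control signal, in both duplicate plates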;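 also: plate controls were acetylcholine ECmax control wells for no effect and buffer only wells for full effect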
TRPC4 ctr mod: mouse TRPC4 off-target activity of TRPC6 modulators; shares compounds with TRPC6 inh; HEK293 TRPC4/mu-opioid, membrane potential fluorescence; percent change from control (negative = decrease, positive = increase), % at 10 µM; 2,400 tested, 69% active;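 active = membrane potential signal moved up or down beyond 5 SD of buffer control wells, in both duplicate plates, actives on both sides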;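 also: plate controls were assay buffer wells for no effect and DAMGO maximal-effect wells for full effect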
TRPC4 ctr inh 2: second check of whether TRPC6 modulators also affect mouse TRPC4 | shares compounds with TRPC6 inh | HEK293 TRPC4/mu-opioid, membrane potential dye fluorescence; stimulated with maximal-effect DAMGO | inhibition, % at 10 µM | 2,400 tested, 55% active | AID 488928;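 active = drop in membrane potential signal beyond 5 SD of the control wells in both duplicate plates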;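 also: TRPC4 counter screen for TRPC6 hits run under conditions tuned for TRPC6 not TRPC4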
TRPC6 block conf: confirmation of mouse TRPC6 inhibitors; inhibition, % at 10 µM; HEK293-TRPC6, membrane potential dye, ACh-evoked depolarization; AID 488960; shares compounds with TRPC6 inh; 3,300 tested, 43% active;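 active = fluorescence ratio falls more than 5 SD below the full-stimulation control mean, in both duplicate runs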;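 also: integrated fluorescence ratio of peak minus minimum over baseline after agonist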
TRPC6 act confirm: confirmation of mouse TRPC6 activators; shares compounds with TRPC6 inh; AID 488961; 2,800 tested, 11% active; activation, % at 10 µM; HEK293-TRPC6 membrane potential dye fluorescence, FDSS;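 active = ratio signal rise beyond 5 SD above unstimulated control wells' mean, seen in both duplicate runs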;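 also: plate controls were buffer EC0 wells for no effect and acetylcholine ECmax response for full effect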
Numbers without * were called inactive; i = inactive; . = no result given.

SMILES	TRPC6 inh	TRPC6 act	TRPC4 inh	TRPC4 potent	TRPC4 agonist	HEK293 MPD ctr-2	HEK293 MPD ctr 2-2	TRPC4 ctr mod	TRPC4 ctr inh 2	TRPC6 block conf	TRPC6 act confirm	others
Cc1cc(C)cc(N(C(=O)c2snc(C(N)=O)c2N)C(C(=O)NCC2CCCO2)c2ccc(C)o2)c1 (configuration not stated)	-5.4*	i	i	i	i	i	i	18%*	40%*	i	.
Cc1ccc(S(=O)(=O)N(Cc2ccccc2)c2ccccc2C(=O)N2CCCCC2)cc1	i	i	i	i	i	.	.	.	.	.	.
CN1CCC(OC(=O)c2cc3cc(Br)ccc3oc2=O)CC1	i	i	i	i	i	.	.	.	.	.	.
COc1cccc(-c2nnc(NC(=O)c3ccc4ncsc4c3)o2)c1	i	i	i	i	i	.	.	.	.	.	.
Cc1cc(OCC(=O)Nc2ccc(N3CCN(C)CC3)cc2)ccc1Cl	-5.1*	i	-6*	i	i	i	i	30%*	52%*	i	i
O=C(COc1ccc(S(=O)(=O)N2CCCCC2)cc1Cl)N1CCOCC1	i	i	i	i	i	.	.	.	.	.	.
Cc1c(C)c(C)c(S(=O)(=O)Nc2ccc3[nH]c(=O)[nH]c3c2)c(C)c1C	i	i	i	i	i	.	.	.	.	.	.
Cc1ccc(OCC(COCc2ccccc2)NC(C)C)cc1 (configuration not stated)	-9.3*	i	-6*	i	i	.	.	.	.	101%*	.	TRPC4 spec 2=42%*;TRPC4 spec=38%*;HEK293 MPD ctr 2-1=i;HEK293 MPD ctr-1=14%*
O=C1c2ccccc2C2(c3ccccc3)N1CCN2C(=O)C(Cl)(Cl)Cl (configuration not stated)	i	i	i	i	i	.	.	.	.	.	.
Oc1ccccc1CNc1cccc2cccnc12	i	i	i	i	i	.	.	.	.	.	.
O=C(COCC(=O)Nc1cccc(C(F)(F)F)c1)Nc1cccc(C(F)(F)F)c1	i	i	i	i	i	.	.	.	.	.	.
Cc1cc(O)cc(O)c1C(=O)Cc1ccccc1	i	i	i	i	i	.	.	.	.	.	.
COc1cccc(C(=O)Nc2cc([N+](=O)[O-])ccc2N2CCN(C)CC2)c1	-11*	i	i	i	i	-372%*	i	-61%*	56%*	50%*	i
N#CC(c1cccc(Cl)c1)c1ccc2c(C(F)(F)F)cc(C(F)(F)F)nc2n1 (configuration not stated)	-10*	i	i	i	i	.	.	.	.	75%*	i	TRPC4 spec 2=i;TRPC4 spec=0.8%*;HEK293 MPD ctr 2-1=i;HEK293 MPD ctr-1=0.4%*
CC(O)CNCCNCc1c(OCc2ccccc2)ccc2ccccc12 (configuration not stated)	-7.9*	i	i	i	i	.	.	.	.	66%*	i	TRPC4 spec 2=28%*;TRPC4 spec=-9.5%*;HEK293 MPD ctr 2-1=i;HEK293 MPD ctr-1=i
Cc1ccc(N2C(=O)CSC2c2cccnc2)cc1F (configuration not stated)	-6.7*	i	i	i	i	.	.	.	.	i	i	TRPC4 spec 2=i;TRPC4 spec=i;HEK293 MPD ctr 2-1=i;HEK293 MPD ctr-1=i
CCOc1ccc(S(=O)(=O)N2CCc3cc(OC)c(OC)cc3C2)cc1	i	12*	i	i	i	i	i	10%*	i	.	114%*
Cc1cc(C)c(C#N)c(Nc2ccc3c(c2)OCCO3)n1	i	i	i	i	i	.	.	.	.	.	.
O=C(c1ccc([N+](=O)[O-])cc1)N(Cc1ccccc1)c1ccccn1	-5.7*	i	i	i	i	144%*	i	38%*	i	i	.
COc1ccc(C(=O)COC(=O)Cn2cnc3ccccc3c2=O)c(OC)c1	i	i	i	i	i	.	.	.	.	.	.
CC(=O)NCCc1nc2ccccc2n1Cc1cc(C)ccc1C	-5.1*	i	i	i	i	i	i	17%*	i	i	i
COC(=O)c1c(C)cc(C)n2c1nc1ccccc12	-6.8*	i	i	i	i	.	.	.	.	64%*	i	TRPC4 spec 2=i;TRPC4 spec=-20%*;HEK293 MPD ctr 2-1=i;HEK293 MPD ctr-1=-334%*
CCOC(=O)N1CCN(C(=O)c2ccc3nc(N4CCC(C)CC4)sc3c2)CC1	-12*	13*	i	i	i	114%*	i	21%*	i	113%*	160%*
COC(=O)C1CN(C(=O)COc2cccc(C)c2C)c2ccccc2O1 (configuration not stated)	-6*	i	i	i	i	98%*	i	14%*	i	i	i
Cc1cccn2c(=O)c(C(=O)NCCCN3CC(C)CC(C)C3)c(O)nc12 (configuration not stated)	-5.1*	i	i	i	73*	-140%*	i	i	i	i	i
NCCCCCc1nnc(SC/C=C/c2ccccc2)o1	-5.5*	i	i	i	i	102%*	i	18%*	i	i	.
Cc1ccccc1OCC(=O)NCC(c1cccs1)N1CCOCC1 (configuration not stated)	i	i	i	i	i	.	.	.	.	.	.
O=C(Nc1ccc(C(=O)N2CCOCC2)cc1)c1cnn2c(C(F)F)cc(-c3ccccc3)nc12	i	i	i	i	i	.	.	.	.	.	.

Screening results (PubChem)
